High-throughput results from PubChem BioAssay.
HSP90 inh: HSP90 inhibitors, primary screen, cell lysate, luminescence | Rabbit reticulocyte lysate, luciferase refolding luminescence, 3 h | inhibition, % at 5.6 µM | 0.91% of 290,000 active | Heat shock protein HSP 90 (rabbit reticulocyte lysate; luciferase refolding);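 active = inhibition above the screen-wide mean plus 3 SD, computed separately per campaign, cut at about 16% in these data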;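 also: inhibitors lower the luminescence because luciferase stays unfolded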
FLuc inhib CS: firefly luciferase enzyme inhibitors, primary screen, artefact control for luciferase-based inhibitor screens, biochemical, luminescence, ATPLite; 10 min; inhibition, % at 10 µM; Luciferin 4-monooxygenase (Photinus pyralis), P08659; 1.5% of 200,000 active;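 active = inhibition above about 50% when tested at 10 µM, limit read from the data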
Target sequence (P08659 whole entry, looked up): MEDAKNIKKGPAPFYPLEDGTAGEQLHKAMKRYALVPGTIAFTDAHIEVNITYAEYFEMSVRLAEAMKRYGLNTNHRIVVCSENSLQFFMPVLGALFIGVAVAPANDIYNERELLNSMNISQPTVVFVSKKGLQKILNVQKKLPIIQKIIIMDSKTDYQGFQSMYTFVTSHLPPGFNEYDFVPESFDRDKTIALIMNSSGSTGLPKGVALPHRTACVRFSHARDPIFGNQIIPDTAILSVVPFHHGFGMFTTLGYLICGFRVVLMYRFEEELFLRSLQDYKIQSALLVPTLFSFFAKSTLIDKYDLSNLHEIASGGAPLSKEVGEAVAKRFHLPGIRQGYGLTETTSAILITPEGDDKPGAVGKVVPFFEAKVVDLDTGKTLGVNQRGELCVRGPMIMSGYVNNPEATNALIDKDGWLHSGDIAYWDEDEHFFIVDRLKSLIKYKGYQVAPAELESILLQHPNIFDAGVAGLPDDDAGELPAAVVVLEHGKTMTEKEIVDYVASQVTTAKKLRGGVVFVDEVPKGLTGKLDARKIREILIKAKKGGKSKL
STAT3 inh-1: IL-6 driven STAT3 reporter inhibitors, primary screen, U3A cells, luciferase, luminescence, MLSCN library; IL-6 STAT3-luciferase reporter; host cell line lacks STAT1; inhibition, % at 5.5 µM; 0.89% of 190,000 active;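 active = inhibition above the mean inhibition across all screened compounds plus 3 SD, cut at about 44% in these data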
C8 TRAIL sens: viability loss with TRAIL in NB7+C8 cells, primary screen, TRAIL sensitizer project, cell-based, ATPlite luminescence; inhibition (viability loss, TRAIL sensitization), % at 10 µM; 1% of 360,000 active;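 active = compounds causing at least 50% loss of cell viability in the single-dose screen, relative to plate controls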
FLuc act counter: FLuc activators, initial screening, artefact control for FLuc-dependent activation tests, biochemical, ATPlite luminescence. ATPlite luciferase biochemical, 10 min; 0 = ATP-free wells, 1 = DMSO control. 200,000 tested, under 10 active. Luciferin 4-monooxygenase (Photinus pyralis), P08659. activation factor at 10 µM;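 active = luciferase activation factor, scaled between plate controls, of at least 2 with compound at 10 µM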
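System: Luciferase/luciferin detection reagent, cell-free biochemical luciferase assay | Medium: PBS buffer for ATP | Dosing: Test compounds dosed from 2 mM stocks in 100% DMSO | Timing: 10 min at ambient temperature | Signal: Luminescence measurement of luciferase light output | Evaluation: Luciferase activation, seen as luminescence increase over controls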
PPC-1+TRAIL kill: compounds killing PPC-1 cancer cells with TRAIL present, primary screen, TRAIL potentiator project, ATPLite luminescence, uHTS; PPC-1 cells + TRAIL, ATPLite viability luminescence; cell killing (% activity), % at 4 µM or 5 µM; 0.41% of 220,000 active;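 active = cell killing above 50% in the first pass at 4 µM, then a duplicate retest at 5 µM averaging 50% or more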
STAT3 inh-2: STAT3 reporter inhibitors, retest of hits, confirmation, U3A cells, luciferase, luminescence | shares compounds with STAT3 inh-1 | IL-6 STAT3 luciferase reporter; cell line lacks STAT1 | inhibition, % at 5.7 µM | 45% of 1,200 active | AID 1265, 2008;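 active = inhibition above the hit cutoff computed for the primary STAT3 screen, cut at about 44% in these data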
NFkB inh STAT3ct: NF-kB reporter inhibitors in human cells, confirmation, counter-screen for STAT3 inhibitor project, cell-based, HEK293T, luciferase, TNF-alpha stimulus; TNF-alpha induced; inhibition, % at 5.7 µM; 36% of 1,200 active; shares compounds with STAT3 inh-1;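 active = inhibition above the mean of solvent-only control wells plus 3 SD, cutoff set per campaign, cut at about 13% in these data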
STAT1 inh 2: STAT1 reporter inhibitors, IFN-gamma induced, confirmation, counter-screen for STAT3 inhibitor project, cell-based, NIH 3T3, luciferase luminescence; shares compounds with STAT3 inh-1; NIH 3T3 STAT1-luciferase reporter; inhibition, % at 5.7 µM; 27% of 1,200 active; AID 1317, 2008;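 active = inhibition above the mean plus 3 SD of solvent-only control wells, limit set per screening run, cut at about 16% in these data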
PPC-1 tox: cytotoxicity in PPC-1 cells, confirmation, cytotoxicity control for TRAIL apoptosis potentiator project, cell-based, ATP content luminescence; shares compounds with PPC-1+TRAIL kill; PPC-1 viability, ATPlite luminescence, overnight; cytotoxicity, % at 5 µM; 50% of 1,200 active;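 active = reconfirmed compounds whose average cytotoxicity reaches 50% or more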
HSP90 confirm: HSP90 inhibitors, confirmation, cell lysate, luminescence; 64% of 2,300 active; AID 1846, 2009; shares compounds with HSP90 inh; rabbit reticulocyte lysate, luciferase refolding luminescence, 3 h; inhibition, % at 5.9 µM; in the data active = inhibition above about 18%
FLuc counter: firefly luciferase inhibitors, HSP90 counter-screen, confirmation, artefact control for HSP90 inhibitor project, biochemical, luminescence, triplicate; shares compounds with HSP90 inh; AID 1847, 2009; 48% of 2,300 active; purified native firefly luciferase; inhibition, % at 5.9 µM;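 active = inhibition above the mean inhibition of all tested sample wells plus 3 SD, cut at about 10% in these data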
Hits are given with their value; 0 = inactive; - = not tested or not shown. Sampled rows, rich in hits. Any-hit rate of the full collection: about 2.2%.

SMILES | HSP90 inh | FLuc inhib CS | STAT3 inh-1 | C8 TRAIL sens | FLuc act counter | PPC-1+TRAIL kill | STAT3 inh-2 | NFkB inh STAT3ct | STAT1 inh 2 | PPC-1 tox | HSP90 confirm | FLuc counter
Cc1cc(-c2ccccc2)n2ncc(-c3ccccc3)c2n1 | 22 | 85 | 50 | 62 | 0 | 55 | 0 | 0 | 0 | - | 61 | 55
N#CC1=C(N)Oc2n[nH]c(-c3cccs3)c2C1c1ccoc1 (stereo unspecified) | 0 | 0 | 0 | 0 | 0 | 0 | - | - | - | 0 | - | -
c1ccc2oc(-c3csc(NCC4CCCO4)n3)cc2c1 (stereo unspecified) | 0 | 0 | 0 | 0 | 0 | 0 | - | - | - | - | - | -
O=C1C(=C2SCCCS2)CC/C1=C\c1ccc(F)cc1 | 54 | 93 | 115 | 84 | 0 | 90 | 93 | 81 | 0 | 90 | 92 | 86
O=C(Cn1ncc(Cl)c(Cl)c1=O)N1CCN(Cc2ccccc2)CC1 | 0 | 0 | 0 | 0 | 0 | 0 | - | - | - | - | - | -
CN(C)c1ccc(/C=c2\sc3n(c2=O)CCCN=3)cc1 | 18 | 84 | 64 | 62 | 0 | 0 | 0 | 0 | 0 | - | 65 | 52
COc1ccc(C(C)NC(=O)C2CCCO2)cc1OC (stereo unspecified) | 0 | 0 | 0 | 0 | 0 | 0 | - | - | - | 0 | - | -
COCCNc1ccc([N+](=O)[O-])cc1C(=O)Nc1cccc(C)n1 | 0 | 0 | 0 | 0 | 0 | 0 | - | - | - | - | - | -
Cc1cc(NCCCn2ccnc2)n2ncc(-c3ccccc3)c2n1 | 34 | 87 | 74 | 77 | 0 | 67 | 0 | 25 | 0 | 62 | 62 | 56
CCCOc1ccc2c(=O)c(N3C(=O)c4ccccc4C3=O)c(C)oc2c1 | 0 | 0 | 0 | 0 | 0 | 0 | - | - | - | 0 | - | -
CCOc1ccc(-n2c(SC)nc3c(c2=O)SCC3)cc1 | 0 | 0 | 0 | 0 | 0 | 0 | - | - | - | 0 | - | -
O=C(O)c1ccc(N/N=C/c2cc3c(cc2[N+](=O)[O-])OCO3)cc1 | 0 | 0 | 0 | 0 | 0 | 0 | - | - | - | - | - | -
C=CCn1c(C)cc(C(=O)COC(=O)CNC(=O)c2ccccc2)c1C | 17 | 0 | 46 | 0 | 0 | 0 | 0 | 0 | 0 | - | 0 | 29
C=CCn1c(C)cc(C(=O)CSc2nc3ccccc3[nH]2)c1C | 32 | 55 | 99 | 0 | 0 | 0 | 61 | 15 | 0 | - | 62 | 63
Cc1ccc2nc(NC(=O)c3cccs3)sc2c1 | 19 | 73 | 70 | 61 | 0 | 52 | 0 | 0 | 0 | 54 | 40 | 38
Cc1cc(C(=O)COC(=O)c2n[nH]c3ccccc23)c(C)n1CC1CCCO1 (stereo unspecified) | 52 | 92 | 64 | 72 | 0 | 0 | 0 | 0 | 0 | - | 55 | 54
COCCn1c(C)cc(C(=O)COC(=O)c2n[nH]c3ccccc23)c1C | 44 | 94 | 83 | 88 | 0 | 82 | 51 | 23 | 0 | 84 | 66 | 69
CCOC(=O)c1sc(-c2ccc(OC)cc2)cc1N | 0 | 0 | 0 | 0 | 0 | 0 | - | - | - | 0 | - | -
CS(=O)(=O)c1ccc2nc(NC(=O)c3cccs3)sc2c1 | 18 | 91 | 59 | 81 | 0 | 75 | 0 | 0 | 0 | 76 | 37 | 23
Cc1cc(N2CCOCC2)n2ncc(-c3ccccc3)c2n1 | 51 | 84 | 66 | 69 | 0 | 0 | 0 | 0 | 0 | 0 | 67 | 62
CCOC(=O)c1c(C2COc3ccccc3O2)csc1NC(=O)c1ccco1 (stereo unspecified) | 0 | 0 | 0 | 0 | 0 | 0 | - | - | - | - | - | -
CC(C)(C)C(=O)Nc1ccc(N=Nc2ccccc2)cc1 | 70.5 | 89.7 | 87.5 | 82.1 | 0 | 61.6 | - | - | - | 68.1 | 79.2 | 73.5
O=C(O)c1ccc(N/N=C/c2ccc(-c3cc(Cl)ccc3Cl)o2)cc1 | 0 | - | - | 0 | - | 0 | - | - | - | - | - | -
COc1ccc(-c2noc([C@@H]3O[C@H](CO)[C@H](O)[C@H](O)[C@H]3O)n2)cc1OC | - | - | - | 0 | - | - | - | - | - | - | - | -
O=C(O)CCCCCCCCc1cn(CCc2c[nH]c3ccccc23)nn1 | 0 | - | - | 0 | - | - | - | - | - | - | - | -
SMILES | HSP90 inh | FLuc inhib CS | STAT3 inh-1 | C8 TRAIL sens | FLuc act counter | PPC-1+TRAIL kill | STAT3 inh-2 | NFkB inh STAT3ct | STAT1 inh 2 | PPC-1 tox | HSP90 confirm | FLuc counter
Cc1cc[n+](-c2[nH]c(=O)sc2/C=N/N=C(\[O-])c2ccncc2)cc1C | 0 | - | - | 0 | - | - | - | - | - | - | - | -
CC1CCc2c(sc(/N=C/c3cccnc3)c2C(N)=O)C1 (stereo unspecified) | 0 | - | - | 0 | - | 0 | - | - | - | - | - | -
COc1ccc(-c2cc(C)nc3c(-c4ccccc4)cnn23)cc1 | 21 | 51 | 51 | 0 | 0 | 0 | 0 | 0 | 0 | - | 45 | 28
COc1ccc(C(C(=O)Nc2ccc(F)cc2)N2CCN(CC(=O)N3CCCC3)CC2)cc1 (stereo unspecified) | - | - | - | 0 | - | - | - | - | - | - | - | -
Cc1ccc(-c2nc(N/N=C/c3ccncc3)c3ccccc3n2)cc1 | 47.2 | 98.5 | 90.5 | 91.6 | 0 | 97.7 | - | - | - | 97.6 | 79.8 | 56.3
Cc1oc(-c2ccc3c(c2)OCCO3)cc1C(=O)O | 96 | 62 | 64 | 0 | 0 | 0 | 93 | 56 | 74 | - | 101 | 91
CCOC(=O)c1c(N)sc(C(=O)Nc2ccc3c(c2)OCO3)c1C | 41 | 90 | 85 | 78 | 0 | 71 | 0 | 17 | 0 | 77 | 69 | 59
Cc1ccc2nc(NC(=O)CSCC(=O)OCC(=O)c3ccccc3)sc2c1 | 66 | 0 | 51 | 0 | 0 | 0 | 57 | 23 | 24 | - | 78 | 0
O=C(CCCOc1ccccc1)N1CCCCC1 | 34 | 0 | 48 | 0 | 0 | 0 | 0 | 0 | 0 | - | 66 | 53
c1ccc(-c2cn3c4c(sc3n2)CCCC4)cc1 | 33 | 95 | 82 | 85 | 0 | 82 | 59 | 50 | 0 | 83 | 83 | 80
